Data published in ChEMBL document CHEMBL1143105, “Potent and selective small molecule NS3 serine protease inhibitors of Hepatitis C virus with dichlorocyclopropylproline as P2 residue” (Bioorg Med Chem, 2008).
pEC50, pKi: −log10 of the molar value. *1 amine or outer side, *2 acyl side, *3 side chain or, on linkers, in order; H or OH if unused. Where a SMILES comes first, the peptide text is derived from it. [ ]: non-standard residue; d: D form. The star is where a group is joined. Pro(3R,4S-CMe2) = CC1(C)[C@@H]2[C@@H](C(=O)O)NC[C@@H]21; Pro(3S,4R-CCl2) = O=C(O)[C@H]1NC[C@H]2[C@@H]1C2(Cl)Cl; X2 = O=C(C(=O)[*:2])C(CC1CCC1)N[*:1]; X1 = O=C(C(=O)[*:2])C(CC1CC1)N[*:1]; X3 = CCCC(N[*:1])C(=O)C(=O)[*:2]; Chg = N[C@H](C(=O)O)C1CCCCC1; Phg = N[C@H](C(=O)O)c1ccccc1; Tle = CC(C)(C)[C@H](N)C(=O)O; Boc = CC(C)(C)OC(=O)*

What was measured:
[1] = Inhibition of hepatitis C virus NS3 serine protease; design: species or system Hepacivirus hominis
Hepatitis C virus = experiment: Antiviral activity in hepatitis C virus by cell based replicon assay; format: functional, organism-based, Hepacivirus hominis
[2] = Oral bioavailability in rat; format: ADME, organism-based; settings: in vivo
[3] = Oral bioavailability in monkey; format: ADME, organism-based, Macaca mulatta; settings: rhesus monkey, in vivo
[4] = AUC in rat at 10 mg/kg, po; format: ADME, organism-based; design: dose 10 mg/kg, route oral; settings: plasma
[5] = AUC in rat at 10 mg/kg, iv; format: ADME, organism-based; design: dose 10 mg/kg, route intravenous; settings: plasma
[6] = Half life in rat; format: ADME, organism-based; settings: in vivo
[7] = AUC in monkey at 3 mg/kg, po; format: ADME, organism-based, Macaca mulatta; design: dose 3 mg/kg, route oral; settings: rhesus monkey, plasma
[8] = AUC in monkey at 2.2 mg/kg, iv; format: ADME, organism-based, Macaca mulatta; design: dose 2.2 mg/kg, route intravenous; settings: rhesus monkey, plasma
[9] = Half life in monkey; format: ADME, organism-based, Macaca mulatta; settings: rhesus monkey, in vivo
[10] = AUC in dog at 3 mg/kg, po; format: ADME, organism-based, Canis lupus familiaris; design: dose 3 mg/kg, route oral; settings: plasma
In short: (§1)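 AUC is given in µM h. Compounds were tested as mixtures of two diastereomers at the P1 α-centre, with the isomer ratio varying slightly by compound.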

[11] = AUC in dog at 2.2 mg/kg, iv; format: ADME, organism-based, Canis lupus familiaris; design: dose 2.2 mg/kg, route intravenous; settings: plasma; in short: as §1
[12] = Half life in dog; format: ADME, organism-based, Canis lupus familiaris; settings: in vivo
[13] = Oral bioavailability in dog; format: ADME, organism-based, Canis lupus familiaris; settings: in vivo
[14] = AUC in monkey at 1.5 mg/kg, po; format: ADME, organism-based, Macaca mulatta; design: dose 1.5 mg/kg, route oral; settings: rhesus monkey, plasma; in short: as §1
[15] = AUC in monkey at 0.6 mg/kg, iv; format: ADME, organism-based, Macaca mulatta; design: dose 0.6 mg/kg, route intravenous; settings: rhesus monkey, plasma; in short: as §1
[16] = AUC in dog at 1.5 mg/kg, po; format: ADME, organism-based, Canis lupus familiaris; design: dose 1.5 mg/kg, route oral; settings: plasma; in short: as §1
[17] = AUC in dog at 0.6 mg/kg, iv; format: ADME, organism-based, Canis lupus familiaris; design: dose 0.6 mg/kg, route intravenous; settings: plasma; in short: as §1
[18] = AUC in rat at 7.5 mg/kg, po; format: ADME, organism-based; design: dose 7.5 mg/kg, route oral; settings: plasma; in short: as §1
[19] = AUC in rat at 6 mg/kg, iv; format: ADME, organism-based; design: dose 6 mg/kg, route intravenous; settings: plasma; in short: as §1

CCCC(NC(=O)[C@@H]1[C@@H]2[C@H](CN1C(=O)[C@@H](NC(=O)OC(C)(C)C)C1CCCCC1)C2(Cl)Cl)C(=O)C(=O)NCC(=O)N[C@H](C(=O)N(C)C)c1ccccc1 (stereo partly drawn) (Boc-[Chg][Pro(3S,4R-CCl2)][X3]G[Phg]-NMe2)
pKi [1]: 7.82

CN(C)C(=O)[C@@H](NC(=O)CNC(=O)C(=O)C(CC1CC1)NC(=O)[C@@H]1[C@@H]2[C@H](CN1C(=O)[C@@H](NC(=O)OC(C)(C)C)C(C)(C)C)C2(C)C)c1ccccc1 (stereo partly drawn) (Boc-[Tle][Pro(3R,4S-CMe2)][X1]G[Phg]-NMe2)
pKi [1]: 8.42
pEC50 (Hepatitis C virus): 7.40
bioavailability [2]: 4%
bioavailability [3]: 1%

CCCC(NC(=O)[C@@H]1[C@@H]2[C@H](CN1C(=O)[C@@H](NC(=O)NC(C)(C)C)C1CCCCC1)C2(Cl)Cl)C(=O)C(N)=O (stereo partly specified)
pKi [1]: 7.70

CC(C)(C)OC(=O)N[C@H](C(=O)N1C[C@H]2[C@@H]([C@H]1C(=O)NC(CC1CC1)C(=O)C(N)=O)C2(Cl)Cl)C1CCCCC1 (stereo partly specified)
pKi [1]: 7.96
pEC50 (Hepatitis C virus): 6.30
AUC [4]: 2.7 µM·h
AUC [5]: 10.7 µM·h
half-life [6]: 4.4 h
bioavailability [2]: 26%
AUC [7]: 0.13 µM·h
AUC [8]: 1.2 µM·h
half-life [9]: 9.6 h
bioavailability [3]: 8%
AUC [10]: 0.07 µM·h
AUC [11]: 2.6 µM·h
half-life [12]: 16 h
bioavailability [13]: 2%

CC(C)(C)NC(=O)N[C@H](C(=O)N1C[C@H]2[C@@H]([C@H]1C(=O)NC(CC1CCC1)C(=O)C(N)=O)C2(Cl)Cl)C1Cc2ccccc2C1 (stereo partly specified)
pKi [1]: 7.52

C=CCNC(=O)C(=O)C(CCC)NC(=O)[C@@H]1[C@@H]2[C@H](CN1C(=O)[C@@H](NC(=O)NC(C)(C)C)C1CCCCC1)C2(Cl)Cl (stereo partly specified)
pKi [1]: 7.00

CC(C)(C)OC(=O)N[C@H](C(=O)N1C[C@H]2[C@@H]([C@H]1C(=O)NC(CC1CCC1)C(=O)C(N)=O)C2(Cl)Cl)C(C)(C)C (stereo partly specified)
pKi [1]: 8.05
pEC50 (Hepatitis C virus): 7.00
AUC [4]: 0.3 µM·h
AUC [5]: 2.6 µM·h
half-life [6]: 5.6 h
bioavailability [2]: 12%
AUC [7]: 0.77 µM·h
AUC [8]: 1.2 µM·h
half-life [9]: 1.1 h
bioavailability [3]: 50%
AUC [10]: 0.61 µM·h
AUC [11]: 4.5 µM·h
half-life [12]: 6.3 h
bioavailability [13]: 10%

CC(C)(C)NC(=O)N[C@H](C(=O)N1C[C@H]2[C@@H]([C@H]1C(=O)NC(CC1CCC1)C(=O)C(N)=O)C2(Cl)Cl)C1CCCCC1 (stereo partly specified)
pKi [1]: 8.22
pEC50 (Hepatitis C virus): 6.52
AUC [4]: 0.32 µM·h

CN(C)C(=O)[C@@H](NC(=O)CNC(=O)C(=O)C(CC1CCC1)NC(=O)[C@@H]1[C@@H]2[C@H](CN1C(=O)[C@@H](NC(=O)OC(C)(C)C)C1CCCCC1)C2(Cl)Cl)c1ccccc1 (stereo partly drawn) (Boc-[Chg][Pro(3S,4R-CCl2)][X2]G[Phg]-NMe2)
pKi [1]: 8.05

CC(C)(C)NC(=O)N[C@H](C(=O)N1C[C@H]2[C@@H]([C@H]1C(=O)NC(CC1CCC1)C(=O)C(N)=O)C2(C)C)C(C)(C)C (stereo partly specified) [BOCEPREVIR]
pKi [1]: 7.85
pEC50 (Hepatitis C virus): 6.70

C=CCCC(NC(=O)[C@@H]1[C@@H]2[C@H](CN1C(=O)[C@@H](NC(=O)NC(C)(C)C)C1CCCCC1)C2(Cl)Cl)C(=O)C(=O)NCC=C (stereo partly specified)
pKi [1]: 7.36

CCCC(NC(=O)[C@@H]1[C@@H]2[C@H](CN1C(=O)[C@@H](NC(=O)OC(C)(C)C)C1CCCCC1)C2(Cl)Cl)C(=O)C(N)=O (stereo partly specified)
pKi [1]: 7.44

C=CCNC(=O)C(=O)C(CCC)NC(=O)[C@@H]1[C@@H]2[C@H](CN1C(=O)[C@@H](NC(=O)OC(C)(C)C)C1CCCCC1)C2(Cl)Cl (stereo partly specified)
pKi [1]: 7.05

CC(C)(C)OC(=O)N[C@H](C(=O)N1C[C@H]2[C@@H]([C@H]1C(=O)NC(CC1CCC1)C(=O)C(N)=O)C2(Cl)Cl)C1CCCCC1 (stereo partly specified)
pKi [1]: 7.77
pEC50 (Hepatitis C virus): 6.52
AUC [4]: 2.4 µM·h
AUC [14]: 0.06 µM·h
AUC [15]: 0.6 µM·h
half-life [9]: 1.9 h
bioavailability [3]: 4%
AUC [16]: 0.1 µM·h
AUC [17]: 2 µM·h
half-life [12]: 4.7 h
bioavailability [13]: 2%

NC(=O)C(=O)C(CC1CCC1)NC(=O)[C@@H]1[C@@H]2[C@H](CN1C(=O)[C@@H](NC(=O)OC1CC3CCC1C3)C1CCCCC1)C2(Cl)Cl (stereo partly specified)
pKi [1]: 7.22
pEC50 (Hepatitis C virus): 6.70
AUC [4]: 0.75 µM·h

CC(C)(OC(=O)N[C@H](C(=O)N1C[C@H]2[C@@H]([C@H]1C(=O)NC(CC1CCC1)C(=O)C(N)=O)C2(Cl)Cl)C1CCCCC1)C(F)(F)F (stereo partly specified)
pKi [1]: 7.19

CC(C)(C)NC(=O)N[C@H](C(=O)N1C[C@H]2[C@@H]([C@H]1C(=O)NC(CC1CCC1)C(=O)C(N)=O)C2(Cl)Cl)C(C)(C)C (stereo partly specified)
pKi [1]: 8.15
pEC50 (Hepatitis C virus): 6.70
AUC [18]: 0.12 µM·h
AUC [19]: 1.9 µM·h
half-life [6]: 2.7 h
bioavailability [2]: 5%

CN(C)C(=O)[C@@H](NC(=O)CNC(=O)C(=O)C(CC1CC1)NC(=O)[C@@H]1[C@@H]2[C@H](CN1C(=O)[C@@H](NC(=O)OC(C)(C)C)C1CCCCC1)C2(Cl)Cl)c1ccccc1 (stereo partly drawn) (Boc-[Chg][Pro(3S,4R-CCl2)][X1]G[Phg]-NMe2)
pKi [1]: 8.15

NC(=O)C(=O)C(CC1CCC1)NC(=O)[C@@H]1[C@@H]2[C@H](CN1C(=O)[C@@H](NC(=O)NC1CCCCC1)C1CCCCC1)C2(Cl)Cl (stereo partly specified)
pKi [1]: 7.82

CC(C)(C)OC(=O)N[C@H](C(=O)N1C[C@H]2[C@@H]([C@H]1C(=O)NC(CC1CCC1)C(=O)C(N)=O)C2(Cl)Cl)C1Cc2ccccc2C1 (stereo partly specified)
pKi [1]: 7.22

C[C@@H](NC(=O)N[C@H](C(=O)N1C[C@H]2[C@@H]([C@H]1C(=O)NC(CC1CCC1)C(=O)C(N)=O)C2(Cl)Cl)C1CCCCC1)C(C)(C)C (stereo partly specified)
pKi [1]: 8.00
pEC50 (Hepatitis C virus): 7.40
